{"source": "paper PMC11525735", "about": "(ACS Omega, 2024)", "key": {"MDA-MB-231 cells": {"test_system": "MDA-MB-231 cells", "assay": "In vitro fluorescence imaging of Cy5.5-A11", "assay_type": "cell-based", "conditions": "6 h", "in_short": "(§1)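 Cells (5×10^4; kept in DMEM or RPMI-1640 with 10% FBS) were plated in chamber slides and cultured 24 h. They were then exposed to 10 nM Cy5.5-labelled test peptide at 37 °C for 6 h; blocking wells also received 1 μM unlabelled peptide. After three PBS washes, cells were fixed in 4% paraformaldehyde for 20 min and DAPI-stained. Images were taken by laser confocal microscopy.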"}, "H460 cells": {"test_system": "H460 cells", "assay": "In vitro fluorescence imaging of Cy5.5-A11", "assay_type": "cell-based", "conditions": "6 h", "in_short": "as §1"}, "A375 cells": {"test_system": "A375 cells", "assay": "In vitro fluorescence imaging of Cy5.5-A11", "assay_type": "cell-based", "conditions": "6 h", "in_short": "as §1"}, "MDA-MB-231 xenografts": {"test_system": "MDA-MB-231 xenografts", "assay": "In vivo NIF whole-body imaging of tumor-bearing mice", "design": "species or system BALB/c nu/nu nude mice", "conditions": "MDA-MB-231 xenograft, 1 nM Cy5.5-A11 i.v.", "in_short": "(§2)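 Five-week-old female nude mice carried right-shoulder subcutaneous xenografts (5×10^6 cells). At 100 mm³, 1 nM Cy5.5-labelled test peptide was given i.v. (n = 3). Whole-body NIR imaging followed at 0.5, 1, 2, 3, 4, 5, 6 and 24 h p.i. with a Cy5.5 filter set, 1 s exposure, f/stop 4 and fixed illumination, in p/s/cm²/sr. Tumour-to-muscle ratio came from ROI mean intensities; mean ± SD.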"}, "H460 xenografts": {"test_system": "H460 xenografts", "assay": "In vivo NIF whole-body imaging of tumor-bearing mice", "design": "species or system BALB/c nu/nu nude mice", "conditions": "H460 xenograft, 1 nM Cy5.5-A11 i.v.", "in_short": "as §2"}, "A375 xenografts": {"test_system": "A375 xenografts", "assay": "In vivo NIF whole-body imaging of tumor-bearing mice", "design": "species or system BALB/c nu/nu nude mice", "conditions": "A375 xenograft, 1 nM Cy5.5-A11 i.v.", "in_short": "as §2"}, "[1]": {"test_system": "MDA-MB-231 tumor-bearing mice", "assay": "Ex vivo biodistribution study", "assay_type": "in vivo, BALB/c nu/nu nude mice", "conditions": "4 h p.i.", "in_short": "(§3)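 Five-week-old female nude mice carried subcutaneous right-shoulder xenografts (5×10^6 cells), including xenografts from stable shRNA PD-L1-knockdown lines. At 100 mm³ tumour volume, mice received 1 nM Cy5.5-labelled test peptide i.v., with or without 1 μM unlabelled peptide (n = 3). Mice were killed at 4 h p.i. Tumour, brain, heart, lung, liver, stomach, intestine, spleen, kidney and muscle were imaged ex vivo through a Cy5.5 filter set. Average fluorescence per specimen was taken by ROI; mean ± SD.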"}, "H460 tumor-bearing mice": {"test_system": "H460 tumor-bearing mice", "assay": "Ex vivo biodistribution study", "assay_type": "in vivo, BALB/c nu/nu nude mice", "conditions": "4 h p.i.", "in_short": "as §3"}, "A375 tumor-bearing mice": {"test_system": "A375 tumor-bearing mice", "assay": "Ex vivo biodistribution study", "assay_type": "in vivo, BALB/c nu/nu nude mice", "conditions": "4 h p.i.", "in_short": "as §3"}, "PD-L1": {"test_system": "PD-L1", "conditions": "various cancer cells; cited from earlier work"}, "[2]": {"conditions": "0.5-6 h p.i., ROI analysis, n = 3"}}}
{"substance": "Cy5.5-EYVQTVKSSKG [Cy5.5-A11]", "values": [{"measurement": "fluorescent signal of cells, blocking with unlabeled A11", "setting": "MDA-MB-231 cells; MDA-MB-231, 10 nM Cy5.5-A11 + 1 μM unlabeled A11, 37 °C, confocal microscopy", "value": "successfully blocked"}, {"measurement": "fluorescent signal of cells", "setting": "MDA-MB-231 cells; MDA-MB-231, 10 nM Cy5.5-A11, 37 °C, laser confocal microscopy, nonblocking", "value": "robust fluorescent signal"}, {"measurement": "fluorescent signal in PD-L1 knockdown versus shNC control cells", "setting": "MDA-MB-231 cells; MDA-MB-231 stable PD-L1 shRNA knockdown and shNC control, 10 nM Cy5.5-A11, 37 °C, confocal microscopy", "value": "seen in shNC control cells but not PD-L1 knockdown cancer cells"}, {"measurement": "fluorescent signal of cells, blocking with unlabeled A11", "setting": "H460 cells; H460, 10 nM Cy5.5-A11 + 1 μM unlabeled A11, 37 °C, confocal microscopy", "value": "successfully blocked"}, {"measurement": "fluorescent signal of cells", "setting": "H460 cells; H460, 10 nM Cy5.5-A11, 37 °C, laser confocal microscopy, nonblocking", "value": "robust fluorescent signal"}, {"measurement": "fluorescent signal in PD-L1 knockdown versus shNC control cells", "setting": "H460 cells; H460 stable PD-L1 shRNA knockdown and shNC control, 10 nM Cy5.5-A11, 37 °C, confocal microscopy", "value": "seen in shNC control cells but not PD-L1 knockdown cancer cells"}, {"measurement": "fluorescent signal of cells, blocking with unlabeled A11", "setting": "A375 cells; A375, 10 nM Cy5.5-A11 + 1 μM unlabeled A11, 37 °C, confocal microscopy", "value": "successfully blocked"}, {"measurement": "fluorescent signal of cells", "setting": "A375 cells; A375, 10 nM Cy5.5-A11, 37 °C, laser confocal microscopy, nonblocking", "value": "robust fluorescent signal"}, {"measurement": "fluorescent signal in PD-L1 knockdown versus shNC control cells", "setting": "A375 cells; A375 stable PD-L1 shRNA knockdown and shNC control, 10 nM Cy5.5-A11, 37 °C, confocal microscopy", "value": "seen in shNC control cells but not PD-L1 knockdown cancer cells"}, {"measurement": "tumor-to-muscle fluorescence signal ratio", "setting": "MDA-MB-231 xenografts; [2]", "value": "High"}, {"measurement": "tumor-specific fluorescence signal at 24 h p.i.", "setting": "MDA-MB-231 xenografts; 24 h p.i.", "value": "distinctly visible"}, {"measurement": "time of peak tumor-specific fluorescence signal", "setting": "MDA-MB-231 xenografts; n = 3", "value": 2, "unit": "h p.i."}, {"measurement": "tumor-to-muscle fluorescence signal ratio", "setting": "H460 xenografts; [2]", "value": "High"}, {"measurement": "tumor-specific fluorescence signal at 24 h p.i.", "setting": "H460 xenografts; 24 h p.i.", "value": "distinctly visible"}, {"measurement": "time of peak tumor-specific fluorescence signal", "setting": "H460 xenografts; n = 3", "value": 2, "unit": "h p.i."}, {"measurement": "tumor-to-muscle fluorescence signal ratio", "setting": "A375 xenografts; [2]", "value": "High"}, {"measurement": "tumor-specific fluorescence signal at 24 h p.i.", "setting": "A375 xenografts; 24 h p.i.", "value": "distinctly visible"}, {"measurement": "time of peak tumor-specific fluorescence signal", "setting": "A375 xenografts; n = 3", "value": 2, "unit": "h p.i."}, {"measurement": "ex vivo uptake in the xenografts with excessive unlabeled A11", "setting": "[1]; MDA-MB-231, blocking group, 1 nM Cy5.5-A11 + 1 μM unlabeled A11 i.v.", "value": "obviously reduced"}, {"measurement": "ex vivo uptake of the probe in the xenografts", "setting": "[1]; MDA-MB-231, nonblocking group, 1 nM Cy5.5-A11 i.v., ex vivo fluorescence, ROI", "value": "significant uptake"}, {"measurement": "ex vivo fluorescent signal in xenografts of cancer cells with PD-L1 knockdown", "setting": "[1]; PD-L1 knockdown MDA-MB-231, 1 nM Cy5.5-A11 i.v.", "value": "dramatically decreased"}, {"measurement": "ex vivo uptake in the xenografts with excessive unlabeled A11", "setting": "H460 tumor-bearing mice; H460, blocking group, 1 nM Cy5.5-A11 + 1 μM unlabeled A11 i.v.", "value": "obviously reduced"}, {"measurement": "ex vivo uptake of the probe in the xenografts", "setting": "H460 tumor-bearing mice; H460, nonblocking group, 1 nM Cy5.5-A11 i.v., ex vivo fluorescence, ROI", "value": "significant uptake"}, {"measurement": "ex vivo fluorescent signal in xenografts of cancer cells with PD-L1 knockdown", "setting": "H460 tumor-bearing mice; PD-L1 knockdown H460, 1 nM Cy5.5-A11 i.v.", "value": "dramatically decreased"}, {"measurement": "ex vivo uptake in the xenografts with excessive unlabeled A11", "setting": "A375 tumor-bearing mice; A375, blocking group, 1 nM Cy5.5-A11 + 1 μM unlabeled A11 i.v.", "value": "obviously reduced"}, {"measurement": "ex vivo uptake of the probe in the xenografts", "setting": "A375 tumor-bearing mice; A375, nonblocking group, 1 nM Cy5.5-A11 i.v., ex vivo fluorescence, ROI", "value": "significant uptake"}, {"measurement": "organ uptake (biodistribution)", "setting": "A375 tumor-bearing mice; A375 tumor-bearing mice, three groups (nonblocking, blocking, PD-L1 KD), ex vivo fluorescence, ROI", "value": "higher in the liver and kidney than that in other organs"}, {"measurement": "ex vivo fluorescent signal in xenografts of cancer cells with PD-L1 knockdown", "setting": "A375 tumor-bearing mice; PD-L1 knockdown A375, 1 nM Cy5.5-A11 i.v.", "value": "dramatically decreased"}]}
{"substance": "EYVQTVKSSKG [A11]", "values": [{"measurement": "action on PD-L1", "setting": "PD-L1", "value": "binds and degrades PD-L1"}]}
